Reference: PubChem BioAssay AID624466 (The Scripps Research Institute Molecular Screening Center, 2012)
The whole screen tested about 360,000 compounds, of which about 5,400 (1.5%) were called active.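 Rule for the calls: active = inhibition above a per-plate cutoff, the mean inhibition of test compounds on that plate plus 3 SD (cut at about 49% in these data); inactive = the rest.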 The entries come from a sample that favours actives as a whole.

The compounds below were run against Trace amine-associated receptor 1 (Homo sapiens) (UniProt Q96RJ0) (assay: blockers of beta-PEA-driven TAAR1 calcium signal – Fluo-8 calcium fluorescence, CHO RD-HGA16 cells, primary screen (AID 624466;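 note: 0% = DMSO plus EC80 beta-PEA response and 100% = DMSO alone without agonist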)). Settings: CHO RD-HGA16 TAAR1, Fluo-8 calcium fluorescence, antagonist; at 3 µM; active compounds read high.
Trace amine-associated receptor 1 (Homo sapiens), sequence (Q96RJ0 whole entry, looked up): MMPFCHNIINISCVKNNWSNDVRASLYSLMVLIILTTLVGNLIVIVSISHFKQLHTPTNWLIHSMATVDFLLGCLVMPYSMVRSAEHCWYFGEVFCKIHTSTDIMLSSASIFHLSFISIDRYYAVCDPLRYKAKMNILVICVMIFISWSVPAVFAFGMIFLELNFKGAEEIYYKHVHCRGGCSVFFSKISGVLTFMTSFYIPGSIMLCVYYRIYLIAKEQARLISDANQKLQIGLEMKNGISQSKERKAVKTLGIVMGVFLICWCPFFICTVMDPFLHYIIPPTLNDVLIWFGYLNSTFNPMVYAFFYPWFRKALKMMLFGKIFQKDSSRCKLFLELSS
Outline: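 Material: CHO RD-HGA16 cells bearing hTAAR1; compound dosing: one-point dosing, 3 µM nominal final; schedule: dye loading 75 min at 37 °C, then 30 min room temperature; measured by: calcium fluorescence with Fluo-8; control set: vehicle and agonist controls; replication: n of 1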
For `CCN(CC)CCN(C)C(c1ccnc2ccccc12)c1nnnn1-c1ccc2c(c1)OCCO2` (stereo not given), the inhibition was 4.47% (inactive). For `Cn1cccc1C(=O)OCC(=O)c1ccc(Br)s1`, the inhibition was -0.72% (inactive). For `Cc1cccc(C(=O)NCC(=O)OCC(=O)N(C)CC(=O)Nc2ccccc2Cl)c1`, the inhibition was -23.2% (inactive). For `O=C(COC(=O)C1CCCCC1)Nc1ccc([N+](=O)[O-])cc1`, the inhibition was 35.5% (inactive). With `O=C(COC(=O)Cc1c[nH]c2ccccc12)NCCc1ccccc1` the inhibition was -12.2% (inactive). With `CCCCn1nc(C(=O)Nc2cccc(C(=O)NC3CC3)c2)c2ccccc2c1=O` the inhibition was 48.7% (active). For `COc1ccc(C2=NS(=O)(=O)N(C)C(C(=O)N(C)Cc3ccccc3)=C2)cc1`, the inhibition was 11.5% (inactive). `CN1C(=O)C2CC(O)C(SC3CC4C(=O)N(C)C(=O)C4CC3O)CC2C1=O` (stereo not given) was tested, and the inhibition was 2.98% (inactive). For `CCN(CC)c1ccc(/C=N/NC(=O)c2cnccn2)c(O)c1`, the inhibition was 48.9% (active). `COc1ccccc1CC1(C)C(=O)Nc2ccc(OC(F)(F)F)cc21` (stereo not given) was tested, and the inhibition was -12.2% (inactive). With `CN1/C(=C\C(=O)c2oc3ccccc3c2N)C(C)(C)c2ccccc21` the inhibition was 51.5% (active). `CCOC(=O)N1C(=O)C[C@](Sc2ccc(C)cc2)(C(=O)OC)[C@H]1c1ccccc1` was tested, and the inhibition was 6.96% (inactive). In the case of `COc1cc(NC(=O)C2=CC(c3ccc(C)cc3)=NS(=O)(=O)N2C)cc(OC)c1OC`, the inhibition is reported as -7.77% (inactive). `COc1ccccc1C(=O)Nc1ccc(C)c(S(=O)(=O)N2CCCCC2)c1` was tested, and the inhibition was 35.1% (inactive). With `Cc1cccc(C(=O)Nc2ccc3c(c2)C(=O)N(CC(C)C)C3=O)c1` the inhibition was 16.9% (inactive). For `FC(F)Oc1ccc(NC(=S)NCc2ccco2)cc1Cl`, the inhibition was 36.8% (inactive). In the case of `CC(C)C(=O)Nc1ccc2c3c(cccc13)CC2`, the inhibition is reported as -5.92% (inactive). With `O=C(COc1ccc(Cl)cc1)NC(=S)Nc1ccccc1N1CCOCC1` the inhibition was -2.14% (inactive). For `COc1ccc(Sc2ccc(NC(=O)c3cccc(Cl)c3)cc2C#N)cc1`, the inhibition was 48.8% (active). For `COc1ccc(N2CCN(C(=O)c3ccc(N4CCCCS4(=O)=O)cc3)CC2)cc1`, the inhibition was -21.9% (inactive). `COc1ccc(-c2[nH]ncc2CN(C)Cc2cccnc2)c(F)c1` was tested, and the inhibition was -6.76% (inactive). With `CCOc1cc(/C=N/NC(=O)c2cc(-c3ccccc3)nc3ccccc23)ccc1O` the inhibition was 51.5% (active). For `O=C(Nc1ccncc1)Nc1ccc(F)cc1`, the inhibition was 57.8% (active). For `C[C@@H]1CN([C@H](C)CO)C(=O)CCCn2cc(nn2)CO[C@H]1CN(C)C(=O)Nc1ccc(N2CCCCC2)cc1`, the inhibition was -12.4% (inactive). With `CC(=O)n1cc([C@@H]2C=C(C(=O)N3CCN(Cc4ccc5c(c4)OCO5)CC3)O[C@H](OCc3ccc(CO)cc3)C2)c2ccccc21` the inhibition was 49.4% (active). For `Fc1ccc(/C=N/Nc2nc(-c3cccnc3)nc3ccccc23)cc1`, the inhibition was 55.8% (active). With `C=CCN1C(=O)N(Cc2ccccc2)c2ccccc2S1(=O)=O` the inhibition was -0.33% (inactive). `Cc1cc(C)n2c(NCc3ccccc3)c(CC(C)C)nc2n1` was tested, and the inhibition was -31.3% (inactive). In the case of `Clc1ccccc1Nc1nc(NCc2cccs2)nc2ccsc12`, the inhibition is reported as 7.32% (inactive). For `Cc1ccc(S(=O)(=O)N(CC(=O)NCc2ccco2)c2ccccc2C)cc1`, the inhibition was 5.84% (inactive). In the case of `O=C(c1ccc(Cl)c(S(=O)(=O)N2CCCCC2)c1)N1CCCCCC1`, the inhibition is reported as -4.7% (inactive). With `CCN(CCCNC(=O)c1ccc2c(c1)NC(=O)CN2C)c1cccc(C)c1` the inhibition was -2.86% (inactive). With `Cn1c(C(=O)NCCN2CCc3ccccc3C2)cc2c(=O)[nH]c3ccccc3c21` the inhibition was 4.74% (inactive). `Cc1cc(OCC(=O)NC2CCN(C)CC2)ccc1[N+](=O)[O-]` was tested, and the inhibition was -21.6% (inactive). `O=C(OCC(=O)N1CCOCC1)c1ccc2ccccc2c1` was tested, and the inhibition was -11.6% (inactive). `CSCCC(NC(=O)COc1ccccc1)C(=O)OCC(=O)c1cc2ccccc2o1` (stereo not given) was tested, and the inhibition was 50% (active). `CCOC(=O)CNC(=O)N(C)[C@H]1C[C@H]2c3[nH]c4c(-c5ccc6c(c5)OCO6)cccc4c3CCN2C(=O)[C@H]1[C@H](C)O` was tested, and the inhibition was 12.4% (inactive). In the case of `CCOC(=O)Cn1c2c(n(-c3ccc(F)cc3)c1=O)C=C(c1ccccc1)[C@@H](C)C(C(=O)N(C)C1CCCCC1)=C2`, the inhibition is reported as -25% (inactive). In the case of `CS(=O)(=O)N1CCc2cc(C(=O)Nc3ccccc3Br)ccc21`, the inhibition is reported as 23.9% (inactive). In the case of `CCN(CC(=O)Nc1c(F)cccc1F)C(=O)Cc1cccs1`, the inhibition is reported as -22.6% (inactive). In the case of `O=C(NCc1ccccc1)[C@@H]1CCCN1C(=O)[C@@H](NS(=O)(=O)c1ccc(F)cc1F)C1CCCCC1`, the inhibition is reported as 7.07% (inactive). `Cc1cc2nc(-c3ccc(F)cc3)c(Cc3ccsc3)n2c(C)c1Br` was tested, and the inhibition was -3.77% (inactive). For `CCCCCCCCN1C(=O)[C@H](CC(=O)NCc2cccc3ccccc23)C[C@@]2(C(=O)OC)CCCCC=C12`, the inhibition was 2.1% (inactive). `C[C@H](O)[C@@H]1CN2CCc3ccc(-c4ccc5c(c4)OCO5)cc3[C@@H]2C[C@@H]1N(C)C(=O)C1CCCCC1` was tested, and the inhibition was -24.1% (inactive). `CCOc1ccc(-c2cc(C(=O)N/N=C/c3ccc(O)cc3)c3ccccc3n2)cc1` was tested, and the inhibition was 0.39% (inactive). `O=C1NC[C@H](Cc2ccc(O)cc2)N(C[C@@H]2CCCN2C[C@H](Cc2ccccc2)N2C[C@H](Cc3ccccc3)N(CC3CCCCC3)C(=O)C2=O)C1=O` was tested, and the inhibition was -20.1% (inactive). With `CNC(=O)C1CC(=O)N(Cc2ccc3c(c2)OCO3)C(=Nc2ccc(F)cc2)S1` (stereo not given) the inhibition was 11.3% (inactive). With `COC(=O)[C@]12CCCCC=C1N(Cc1ccc3c(c1)OCO3)C(=O)[C@H](CC(=O)N1CCOCC1)C2` the inhibition was 2.33% (inactive). For `COc1ccc(CCNC(=O)C(=O)NCC2OCCN2S(=O)(=O)c2ccc(F)cc2)cc1OC` (stereo not given), the inhibition was -12% (inactive). For `COc1ccc(C(=O)Nc2ccccc2C(=O)N/N=C/c2ccc(O)c(OC)c2)cc1`, the inhibition was 62.8% (active). For `Cc1cc(SCC(=O)c2ccccc2)nc(SCC(=O)c2ccccc2)n1`, the inhibition was 51.6% (active). In the case of `COC(=O)C1=C(C)N(Cc2cccc(C(F)(F)F)c2)C(=NCc2cccc(C(F)(F)F)c2)NC1c1ccccc1C(F)(F)F` (stereo not given), the inhibition is reported as -30.9% (inactive). `COc1cccc(N2CCN(CC(=O)Nc3ccnn3C3CCCC3)CC2)c1` was tested, and the inhibition was 10.4% (inactive). In the case of `CC(C)[C@@H](C)/C=C/[C@@H](C)[C@H]1CC[C@@H]2[C@]1(C)CCC1[C@]23C=C[C@]2(C[C@@H](O)CC[C@]12C)N(c1ccc([N+](=O)[O-])cn1)O3` (stereo not given in full), the inhibition is reported as -12% (inactive). For `COC(=O)Cc1nnn2c1[C@H](C)[C@H](c1ccccc1[N+](=O)[O-])OCC2`, the inhibition was 51.6% (active). With `Oc1ccccc1N1CCN(C(=S)NCc2ccccc2)CC1` the inhibition was 3.27% (inactive). With `COc1ccc(NS(=O)(=O)c2ccc(C(=O)Nc3c(C)n(C)n(-c4ccccc4)c3=O)cc2)cc1` the inhibition was -27.9% (inactive). For `CCc1cccc(CC)c1N1C(=O)CC(Sc2ccccc2N)C1=O` (stereo not given), the inhibition was -2.71% (inactive). `COc1cc(NC(=O)COc2ccccc2Cl)ccc1NC(=O)C(C)C` was tested, and the inhibition was -12.5% (inactive). With `CCOC(=O)N1CCN(C(=O)C[C@@H]2C[C@@]3(C(=O)OC)CC(C)(C)CC=C3N(Cc3ccco3)C2=O)CC1` the inhibition was -19% (inactive). `COCCCn1cc(CN2CC(N(C)C)CS2(=O)=O)nn1` (stereo not given) was tested, and the inhibition was -29.3% (inactive). `CCCCc1c(-c2ccc(Br)cc2)ncn1CCc1ccccc1OC` was tested, and the inhibition was 28.2% (inactive). `COc1cccc(/C=N/Nc2cc(C)nc(-c3ccccc3O)n2)c1O` was tested, and the inhibition was 64.5% (active). In the case of `CN(c1ccccc1)S(=O)(=O)c1ccc(Cl)c(C(=O)OCC(N)=O)c1`, the inhibition is reported as -0.08% (inactive). For `CCC(C(=O)NCc1ccccc1)n1c(Cc2cc(F)cc(F)c2)nc2ccccc21` (stereo not given), the inhibition was -4.56% (inactive). `COc1ccc(NC(=O)CNc2cc(S(=O)(=O)N3CCOCC3)ccc2N2CCOCC2)c(OC)c1` was tested, and the inhibition was 14.2% (inactive). `S=C(Nc1cccc(Br)c1)N1CCn2cccc2C1c1cccnc1` (stereo not given) was tested, and the inhibition was -5.72% (inactive). For `O=C(NC1CCCC1)C1c2ccccc2OCC(=O)N1CC(F)(F)F` (stereo not given), the inhibition was 4.73% (inactive). With `CCOC(=O)[C@]12CCCC=C1N(Cc1ccc3c(c1)OCO3)C(=O)[C@H](CC(=O)N1CCN(C(=O)c3ccco3)CC1)C2` the inhibition was -4.35% (inactive). In the case of `COC(=O)c1cc2c(c3c4ccccc4n(S(=O)(=O)c4cccc(C)c4)c13)C(=O)N(Cc1ccccc1)C2`, the inhibition is reported as -30.3% (inactive). `COc1cccc(NC(=O)CN(C)C(=O)c2cc(Cl)nc3ccccc23)c1` was tested, and the inhibition was 18.8% (inactive). For `CCOC(=O)[C@]12CCCC=C1N(CCC1=CCCCC1)C(=O)[C@H](CC(=O)N1CCOCC1)C2`, the inhibition was -9.23% (inactive). For `CN(c1ccccc1)S(=O)(=O)c1cc(C(=O)Nc2nc3ccccc3[nH]2)ccc1Cl`, the inhibition was 59% (active). With `CSc1ccccc1C(=O)NCc1ccccc1` the inhibition was 3.42% (inactive). For `NC(=O)C1=C[C@@H](c2csc3ccccc23)C[C@@H](OCc2ccc(CO)cc2)O1`, the inhibition was 17.2% (inactive). `COC(=O)C1=C(C)N(Cc2ccccc2C(F)(F)F)C(=NCc2ccc(C(F)(F)F)cc2)NC1c1ccc(F)cc1` (stereo not given) was tested, and the inhibition was -31.9% (inactive). With `O=C(NCCCc1ccccc1)C(=O)c1c[nH]c2ccccc12` the inhibition was -6.38% (inactive). `COC(=O)[C@]12C[C@H](CC(=O)NCc3ccc(C)o3)C(=O)N(CCC3=CCCCC3)C1=C[C@H](C(C)(C)C)O[C@@H]2C` was tested, and the inhibition was -24.7% (inactive). For `CCC(=O)Oc1cccc(C(=O)Nc2ccc(-c3nnc(-c4ccco4)o3)cc2)c1`, the inhibition was 63.3% (active). In the case of `CC(C)CC1C(=O)N(Cc2cn(CC3CCCCC3)nn2)CCS(=O)(=O)N1Cc1ccc(-c2ccc(Cl)cc2)cc1` (stereo not given), the inhibition is reported as -15.1% (inactive). For `O=S1(=O)CC(N2CCN(Cc3ccccc3F)CC2)CN1Cc1cn(Cc2cccc(C(F)(F)F)c2)nn1` (stereo not given), the inhibition was -13% (inactive). For `CCC1(C)COC(c2ccc(OC)c(OC)c2)OC1` (stereo not given), the inhibition was -18.6% (inactive). `O=C(Nc1ccon1)c1nc[nH]c1C(=O)NCc1ccccc1` was tested, and the inhibition was -5.83% (inactive). In the case of `CCOc1ccc(N2CC(C(=O)N/N=C/c3sccc3C)CC2=O)cc1` (stereo not given), the inhibition is reported as 105% (active). With `COCOCCn1cc(CN2CCS(=O)(=O)N(Cc3ccc(-c4ccc(OC)cc4)cc3)C(CC(C)C)C2=O)nn1` (stereo not given) the inhibition was 54.1% (active).
